# Source: ChEMBL document CHEMBL3108701, “Isolation of arginase inhibitors from the bioactivity-guided fractionation of Byrsonima coccolobifolia leaves and stems” (J Nat Prod, 2014)
# How the values were obtained:
# [1] = molecular target: T1, Arginase (Leishmania amazonensis, UniProt O96394); experiment: Inhibition of Leishmania amazonensis recombinant arginase expressed in Escherichia coli Rosetta (DE3) pLysS using L-arginine as substrate incubated for 10 mins prior to substrate addition measured after 10 mins by colorimetry
# [2] = molecular target: Arginase (Leishmania amazonensis) (UniProt O96394); experiment: Noncompetitive inhibition of Leishmania amazonensis recombinant arginase expressed in Escherichia coli Rosetta (DE3) pLysS using L-arginine as substrate assessed as enzyme-substrate-inhibitor complex by Dixon reciprocal plot analysis
# Outline: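 Purified recombinant L. amazonensis arginase in 50 mM CHES pH 9.6, 37 °C, with urea read at 600 nm by urease-coupled colorimetry. Three inhibitor concentrations plus an uninhibited control were tested against L-arginine at 6.25–72.0 mM. Inhibition type, Ki and Kis were taken from double-reciprocal plots.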
# [3] = molecular target: T1, Arginase; experiment: Noncompetitive inhibition of Leishmania amazonensis recombinant arginase expressed in Escherichia coli Rosetta (DE3) pLysS using L-arginine as substrate by Dixon reciprocal plot analysis
# Outline: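 His-tagged enzyme purified by Ni-NTA then DEAE anion exchange. Urea production from L-arginine measured in 50 mM CHES pH 9.6 at 37 °C. Enzyme was preincubated 10 min with inhibitor at three concentrations plus a no-inhibitor control. Substrate was then added at 6.25–72.0 mM and reacted for 10 min. Urea read by urease/salicylate–hypochlorite colorimetry at 600 nm, in duplicate. Inhibition type and Ki taken from reciprocal plots.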
IC50 [1],SMILES,Kis [2],Ki [3]
121 µM,CC(=O)Oc1cc(OC(C)=O)c2c(=O)c(OC(C)=O)c(-c3ccc(OC(C)=O)c(OC(C)=O)c3)oc2c1,–,–
88.1 µM,COc1ccc(-c2oc3cc(O)cc(O)c3c(=O)c2O[C@@H]2O[C@@H](C)[C@H](O)[C@@H](O)[C@H]2O)cc1O,–,–
224 µM,COc1c(O)cc(-c2oc3cc(O)cc(O)c3c(=O)c2O[C@@H]2O[C@@H](C)[C@H](O)[C@@H](O)[C@H]2O)cc1O,–,–
128 µM,COc1cc(-c2oc3cc(OC)c(OC)c(OC)c3c(=O)c2OC)cc(OC)c1OC,–,–
35.1 µM,C[C@@H]1O[C@@H](O[C@@H]2Cc3c(O)cc(O)cc3O[C@H]2c2ccc(O)c(O)c2)[C@H](O)[C@H](O)[C@H]1O,–,–
2 µM,O=c1c(O[C@@H]2O[C@H](CO)[C@@H](O)[C@H](O)[C@H]2O)c(-c2ccc(O)c(O)c2)oc2cc(O)cc(O)c12 [ISOQUERCETIN],6.9 µM,–
13.7 µM,COc1cc([C@H]2OC[C@H]3[C@@H]2CO[C@@H]3c2cc(OC)c(O)c(OC)c2)cc(OC)c1O [SYRINGARESINOL],–,–
16.6 µM,COC1=Cc2c(cc(OC)c3cc(C)c(OC)cc23)C(C)(C)C1=O [TRIGONOSTEMONE],–,–

SMILES,IC50 [1],Kis [2],Ki [3]
C[C@H]1O[C@H](Oc2c(-c3cc(O)c(O)c(O)c3)oc3cc(O)cc(O)c3c2=O)[C@@H](O)[C@@H](O)[C@@H]1O,2.4 µM,1.9 µM,3.8 µM
Oc1cc(O)c2c(c1)O[C@H](c1ccc(O)c(O)c1)[C@H](O)C2 [(-)-EPICATECHIN],1.6 µM,–,0.2 µM
Oc1cc(O)c2c(c1)O[C@H](c1ccc(O)c(O)c1)[C@@H](O)C2 [CIANIDANOL],1.7 µM,–,0.6 µM
O=c1c(O)c(-c2ccc(O)cc2)oc2cc(O)cc(O)c12 [KAEMPFEROL],55 µM,–,–
O=c1c(O)c(-c2cc(O)c(O)c(O)c2)oc2cc(O)cc(O)c12 [MYRICETIN],2.1 µM,–,1.2 µM
O=c1c(O)c(-c2ccc(O)c(O)c2)oc2cc(O)cc(O)c12 [QUERCETIN],4 µM,–,–
C[C@@H]1O[C@@H](Oc2c(-c3ccc(O)c(O)c3)oc3cc(O)cc(O)c3c2=O)[C@H](O)[C@H](O)[C@H]1O [QUERCITRIN],12.2 µM,7.2 µM,7.9 µM
